According to ChEMBL document CHEMBL1212762, “In vivo activity of ceftobiprole in murine skin infections due to Staphylococcus aureus and Pseudomonas aeruginosa” (Antimicrob Agents Chemother, 2010):

Key:
Pseudomonas aeruginosa [1] = experiment: Antimicrobial activity against Pseudomonas aeruginosa OC 4354 infected in immunocompromized SKH1 mouse assessed as log change in bacterial colony forming unit at 100 mg/kg/day, sc; type: functional; conditions: route subcutaneous
Method in brief: (§1)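 Female SKH1 hairless mice made neutropenic with ip cyclophosphamide (150 mg/kg 5 days and 100 mg/kg 1 day before infection). 0.2 ml s.c. Cytodex bead (0.1% vol/vol) inoculum in BHI: OC 4351 left flank, OC 4354 right flank. Drug s.c. at 1, 3, 25, 27 h postinfection. Killed at 48 h; skin homogenised in saline, plated on TSA 18 h 37°C; Δlog CFU/g versus inoculum. 5 mice/dose, run twice.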

Pseudomonas aeruginosa [2] = experiment: Antimicrobial activity against Pseudomonas aeruginosa OC 4351 infected in immunocompromized SKH1 mouse assessed as log change in bacterial colony forming unit at 100 mg/kg/day, sc; type: functional; conditions: route subcutaneous; method in brief: as §1
Pseudomonas aeruginosa [3] = experiment: Antimicrobial activity against Pseudomonas aeruginosa OC 4351 assessed as inhibition of growth by broth microdilution method; type: functional
Pseudomonas aeruginosa [4] = experiment: Antimicrobial activity against Pseudomonas aeruginosa OC 4351 infected in immunocompromized SKH1 mouse assessed as log change in bacterial colony forming unit at 1.6 mg/kg/day, sc; type: functional; conditions: route subcutaneous; method in brief: as §1
Pseudomonas aeruginosa [5] = experiment: Antimicrobial activity against Pseudomonas aeruginosa OC 4354 infected in immunocompromized SKH1 mouse assessed as log change in bacterial colony forming unit at 25 mg/kg/day, sc; type: functional; conditions: route subcutaneous; method in brief: as §1
Plasma [6] = experiment: fAUC (0-infinity) in immunocompromized SKH1 mouse plasma at 50 mg/kg, sc; type: ADME, organism-based; set-up: dose 50 mg/kg, route subcutaneous; conditions: in vivo
Method in brief: (§2)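 Female SKH1 hairless mice, immunocompetent or cyclophosphamide-neutropenic, infected s.c. with MRSA OC 8525 or P. aeruginosa OC 4354 on the Cytodex beads (left flank), sterile beads on the right. Single dose 24 h later: s.c. at the nape, or linezolid 50 mg/kg oral. Plasma and skin (DMSO homogenate) sampled over time, HPLC with diode array.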

Plasma [7] = experiment: fCmax in immunocompromized SKH1 mouse plasma at 50 mg/kg, sc; type: ADME, organism-based; set-up: dose 50 mg/kg, route subcutaneous; conditions: in vivo; method in brief: as §2
[8] = Tmax in immunocompromized SKH1 mouse plasma at 50 mg/kg, sc; type: ADME, organism-based; set-up: dose 50 mg/kg, route subcutaneous; method in brief: as §2
Pseudomonas aeruginosa [9] = experiment: Antimicrobial activity against Pseudomonas aeruginosa OC 4354 infected in immunocompromized SKH1 mouse assessed as log change in bacterial colony forming unit at 6.2 mg/kg/day, sc; type: functional; conditions: route subcutaneous; method in brief: as §1
Pseudomonas aeruginosa [10] = experiment: Antimicrobial activity against Pseudomonas aeruginosa OC 4351 infected in immunocompromized SKH1 mouse assessed as log change in bacterial colony forming unit at 25 mg/kg/day, sc; type: functional; conditions: route subcutaneous; method in brief: as §1
Pseudomonas aeruginosa [11] = experiment: Antimicrobial activity against Pseudomonas aeruginosa OC 4354 infected in immunocompromized SKH1 mouse assessed as log change in bacterial colony forming unit at 1.6 mg/kg/day, sc; type: functional; conditions: route subcutaneous; method in brief: as §1
Pseudomonas aeruginosa [12] = experiment: Antimicrobial activity against Pseudomonas aeruginosa OC 4351 infected in immunocompromized SKH1 mouse assessed as log change in bacterial colony forming units at 25 mg/kg/day, sc; type: functional; conditions: route subcutaneous; method in brief: as §1
Pseudomonas aeruginosa [13] = experiment: Antimicrobial activity against Pseudomonas aeruginosa OC 4354 assessed as inhibition of growth by broth microdilution method; type: functional
Plasma [14] = experiment: fAUC (0-infinity) in immunocompetent SKH1 mouse plasma at 50 mg/kg, po; type: ADME, organism-based; set-up: dose 50 mg/kg, route oral; conditions: in vivo; method in brief: as §2
[15] = Tmax in immunocompetent SKH1 mouse plasma at 50 mg/kg, po; type: ADME, organism-based; set-up: dose 50 mg/kg, route oral; method in brief: as §2
[16] = Ratio of fAUC to MIC in Staphylococcus aureus OC 4172 infected sc dosed SKH1 mouse; type: functional
Method in brief: (§3)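 Free-drug plasma AUC, converted from μg·min/ml to μg·h/ml, divided by the MIC of the infecting S. aureus strain.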

Staphylococcus aureus [17] = experiment: Antimicrobial activity against methicillin-resistant Staphylococcus aureus OC 8525 infected immunocompetent SKH1 mouse assessed as lesion volume at 25 mg/kg/day, sc measured after 48 hrs postinfection (reference value: 1535 mm3); conditions: route subcutaneous
Staphylococcus aureus [18] = experiment: Antimicrobial activity against methicillin-susceptible Staphylococcus aureus Smith OC 4172 infected immunocompetent SKH1 mouse assessed as lesion volume at 1.6 mg/kg/day, sc measured after 48 hrs postinfection (reference value: 1181 mm3); conditions: route subcutaneous
Plasma [19] = experiment: fCmax in immunocompetent SKH1 mouse plasma at 50 mg/kg, po; type: ADME, organism-based; set-up: dose 50 mg/kg, route oral; conditions: in vivo; method in brief: as §2
[20] = Protein binding in mouse plasma; type: ADME, cell-free; conditions: read-out: PPB (converted)
Staphylococcus aureus [21] = experiment: Antimicrobial activity against methicillin-resistant Staphylococcus aureus OC 8525 infected immunocompetent SKH1 mouse assessed as lesion volume at 6.2 mg/kg/day, sc measured after 48 hrs postinfection (reference value: 1535 mm3); conditions: route subcutaneous
[22] = Ratio of fAUC to MIC in Staphylococcus aureus OC 8525 infected sc dosed SKH1 mouse; type: functional; method in brief: as §3
Staphylococcus aureus [23] = experiment: Antimicrobial activity against methicillin-resistant Staphylococcus aureus OC 8525 infected immunocompetent SKH1 mouse assessed as lesion volume at 1.6 mg/kg/day, sc measured after 48 hrs postinfection (reference value: 1535 mm3); conditions: route subcutaneous
Staphylococcus aureus [24] = experiment: Antimicrobial activity against methicillin-resistant Staphylococcus aureus OC 8525 infected immunocompetent SKH1 mouse assessed as lesion volume at 100 mg/kg/day, sc measured after 48 hrs postinfection (reference value: 1535 mm3); conditions: route subcutaneous
Staphylococcus aureus [25] = experiment: Antimicrobial activity against methicillin-susceptible Staphylococcus aureus Smith OC 4172 infected immunocompetent SKH1 mouse assessed as lesion volume at 25 mg/kg/day, sc measured after 48 hrs postinfection (reference value: 1181 mm3); conditions: route subcutaneous
Staphylococcus aureus [26] = experiment: Antimicrobial activity against methicillin-susceptible Staphylococcus aureus Smith OC 4172 infected immunocompetent SKH1 mouse assessed as lesion volume at 6.2 mg/kg/day, sc measured after 48 hrs postinfection (reference value: 1181 mm3); conditions: route subcutaneous
[27] = Half life in immunocompetent SKH1 mouse plasma at 50 mg/kg, po; type: ADME, organism-based; set-up: dose 50 mg/kg, route oral; method in brief: as §2

CO/N=C(\C(=O)N[C@@H]1C(=O)N2C(C(=O)[O-])=C(C[N+]3(C)CCCC3)CS[C@H]12)c1csc(N)n1
deltalog10CFU (Pseudomonas aeruginosa [1]): 1.7 | deltalog10CFU (Pseudomonas aeruginosa [2]): 1 | MIC (Pseudomonas aeruginosa [3]): 4 µg/mL | deltalog10CFU (Pseudomonas aeruginosa [4]): 2.1 | deltalog10CFU (Pseudomonas aeruginosa [5]): 1.7 | fAUC (Plasma [6]): 1790 µg·min/mL | fCmax (Plasma [7]): 66 µg/mL | Tmax [8]: 7.5 min | deltalog10CFU (Pseudomonas aeruginosa [9]): 2.9 | deltalog10CFU (Pseudomonas aeruginosa [10]): 2.1 | deltalog10CFU (Pseudomonas aeruginosa [11]): 1.7 | deltalog10CFU (Pseudomonas aeruginosa [12]): 1.8 | MIC (Pseudomonas aeruginosa [13]): 32 µg/mL

CC(=O)NC[C@H]1CN(c2ccc(N3CCOCC3)c(F)c2)C(=O)O1 [LINEZOLID]
fAUC (Plasma [14]): 1795 µg·min/mL | Tmax [15]: 30 min | fAUC/MIC [16]: 898 | Activity (Staphylococcus aureus [17]): 932 mm3 | Activity (Staphylococcus aureus [18]): 1407 mm3 | fCmax (Plasma [19]): 14 µg/mL | fraction unbound [20]: 0.68 | Activity (Staphylococcus aureus [21]): 1277 mm3 | fAUC/MIC [22]: 449 | Activity (Staphylococcus aureus [23]): 1644 mm3 | Activity (Staphylococcus aureus [24]): 858 mm3 | Activity (Staphylococcus aureus [25]): 1018 mm3 | Activity (Staphylococcus aureus [26]): 1234 mm3 | half-life [27]: 102 min
